Results from publication PMC4929832 (Nature, 2016).

Columns and labels:
FMS = FMS (Homo sapiens, UniProt P07333); experiment: kinase panel; assay type: biochemical
MAP4K5 = MAP4K5 (Homo sapiens, UniProt Q9Y4K4); experiment: kinase panel; assay type: biochemical
CK1-GAMMA1 = CK1-GAMMA1 (Homo sapiens, UniProt Q9HCP0); experiment: kinase panel; assay type: biochemical
MAPKAPK2 = MAPKAPK2 (Homo sapiens, UniProt P49137); experiment: kinase panel; assay type: biochemical
ALK2 = ALK2 (Homo sapiens, UniProt Q04771); experiment: kinase panel; assay type: biochemical
CK2 = experiment: kinase panel; assay type: biochemical; conditions: CK2, 1 μM
MAPKAPK3 = MAPKAPK3 (Homo sapiens, UniProt Q16644); experiment: kinase panel; assay type: biochemical
CLK1 = CLK1 (Homo sapiens, UniProt P49759); experiment: kinase panel; assay type: biochemical
MEK2 = MEK2 (Homo sapiens, UniProt P36507); experiment: kinase panel; assay type: biochemical
PI3K-ALPHA = PI3K-ALPHA (Homo sapiens, UniProt P42336); experiment: kinase panel; assay type: biochemical
SGK2 = SGK2 (Homo sapiens, UniProt Q9HBY8); experiment: kinase panel; assay type: biochemical
PI3K-BETA = PI3K-BETA (Homo sapiens, UniProt P42338); experiment: kinase panel; assay type: biochemical
SLK = SLK (Homo sapiens, UniProt Q9H2G2); experiment: kinase panel; assay type: biochemical
MKNK1 = MKNK1 (Homo sapiens, UniProt Q9BUB5); experiment: kinase panel; assay type: biochemical
SPHK1 = SPHK1 (Homo sapiens, UniProt Q9NYA1); experiment: kinase panel; assay type: biochemical
MRCK-BETA = MRCK-BETA (Homo sapiens, UniProt Q9Y5S2); experiment: kinase panel; assay type: biochemical
BRAF = BRAF (Homo sapiens, UniProt P15056); experiment: kinase panel; assay type: biochemical
MSK2 = MSK2 (Homo sapiens, UniProt O75676); experiment: kinase panel; assay type: biochemical
ITK = ITK (Homo sapiens, UniProt Q08881); experiment: kinase panel; assay type: biochemical
CAMK2A = CAMK2A (Homo sapiens, UniProt Q9UQM7); experiment: kinase panel; assay type: biochemical
PKC-THETA = PKC-THETA (Homo sapiens, UniProt Q04759); experiment: kinase panel; assay type: biochemical
TAOK3 = TAOK3 (Homo sapiens, UniProt Q9H2K8); experiment: kinase panel; assay type: biochemical
CAMK2D = CAMK2D (Homo sapiens, UniProt Q13557); experiment: kinase panel; assay type: biochemical
JNK1 = JNK1 (Homo sapiens, UniProt P45983); experiment: kinase panel; assay type: biochemical
PKN2 = PKN2 (Homo sapiens, UniProt Q16513); experiment: kinase panel; assay type: biochemical
JNK2 = JNK2 (Homo sapiens, UniProt P45984); experiment: kinase panel; assay type: biochemical
CDK1 = CDK1 (Homo sapiens, UniProt P06493); experiment: kinase panel; assay type: biochemical
PLK4 = PLK4 (Homo sapiens, UniProt O00444); experiment: kinase panel; assay type: biochemical
LATS2 = LATS2 (Homo sapiens, UniProt Q9NRM7); experiment: kinase panel; assay type: biochemical
TRKB = TRKB (Homo sapiens, UniProt Q16620); experiment: kinase panel; assay type: biochemical
P38-BETA = P38-BETA (Homo sapiens, UniProt Q15759); experiment: kinase panel; assay type: biochemical
PRKD3 = PRKD3 (Homo sapiens, UniProt O94806); experiment: kinase panel; assay type: biochemical
P70S6K2 = P70S6K2 (Homo sapiens, UniProt Q9UBS0); experiment: kinase panel; assay type: biochemical
PYK2 = PYK2 (Homo sapiens, UniProt Q14289); experiment: kinase panel; assay type: biochemical
YES = YES (Homo sapiens, UniProt P07947); experiment: kinase panel; assay type: biochemical
RIPK2 = RIPK2 (Homo sapiens, UniProt O43353); experiment: kinase panel; assay type: biochemical
[1] = target: Adrenergic Alpha 2C receptor (Homo sapiens, UniProt P18825); experiment: Adrenergic Alpha 2C receptor assay; assay type: binding
Muscarinic M1 receptor = Muscarinic M1 receptor (Homo sapiens, UniProt P11229); experiment: Muscarinic M1 receptor assay; assay type: binding
[2] = tested on: exon19del/T790M EGFR mutant lung tumors (genetically engineered mice); experiment: Mouse efficacy study, tumor volume by MRI; assay type: in vivo; conditions: EAI045 60 mg/kg with cetuximab 1 mg I.P. every other day
Outline: (§1)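 Transgenic lung tumors were induced at 6 weeks of age: exon19del/T790M mice by doxycycline diet, L858R/T790M/C797S mice by intranasal Ad-Cre. The test compound in 10% NMP/90% PEG-300 was given at 60 mg/kg daily by oral gavage. […] MRI ran at baseline and every 2 weeks, and tumor volume was quantified in 3D at 4 weeks. Cohorts were non-blinded and not randomized.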

[3] = tested on: L858R/T790M/C797S mutant lung tumors (genetically engineered mice); experiment: Mouse efficacy study, tumor volume by MRI; assay type: in vivo; conditions: EAI045 and cetuximab
Outline: as §1

[4] = target: EGFR L858R/T790M in H1975 cells (Homo sapiens, UniProt P00533, L858R/T790M); experiment: EGFR phosphorylation by western blotting; assay type: cell-based; conditions: western blot, 3h

Sequence of ITK (Q08881 whole entry): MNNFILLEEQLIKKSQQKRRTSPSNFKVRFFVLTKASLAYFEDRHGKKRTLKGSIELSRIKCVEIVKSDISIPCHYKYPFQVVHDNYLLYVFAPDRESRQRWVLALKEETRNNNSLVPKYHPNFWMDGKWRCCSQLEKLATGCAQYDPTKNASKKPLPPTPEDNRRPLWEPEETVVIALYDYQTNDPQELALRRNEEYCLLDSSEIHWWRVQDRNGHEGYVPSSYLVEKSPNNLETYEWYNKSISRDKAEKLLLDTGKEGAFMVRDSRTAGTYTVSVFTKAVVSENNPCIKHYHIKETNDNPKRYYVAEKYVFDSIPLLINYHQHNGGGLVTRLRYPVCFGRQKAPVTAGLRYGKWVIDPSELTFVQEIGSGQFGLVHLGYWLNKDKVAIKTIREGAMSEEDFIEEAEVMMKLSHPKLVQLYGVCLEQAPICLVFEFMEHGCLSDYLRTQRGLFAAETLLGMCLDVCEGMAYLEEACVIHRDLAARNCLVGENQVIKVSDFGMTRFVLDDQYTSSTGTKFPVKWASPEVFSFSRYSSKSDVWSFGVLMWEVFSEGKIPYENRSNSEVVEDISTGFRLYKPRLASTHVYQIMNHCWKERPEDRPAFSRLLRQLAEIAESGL
Sequence of PI3K-BETA (P42338 whole entry): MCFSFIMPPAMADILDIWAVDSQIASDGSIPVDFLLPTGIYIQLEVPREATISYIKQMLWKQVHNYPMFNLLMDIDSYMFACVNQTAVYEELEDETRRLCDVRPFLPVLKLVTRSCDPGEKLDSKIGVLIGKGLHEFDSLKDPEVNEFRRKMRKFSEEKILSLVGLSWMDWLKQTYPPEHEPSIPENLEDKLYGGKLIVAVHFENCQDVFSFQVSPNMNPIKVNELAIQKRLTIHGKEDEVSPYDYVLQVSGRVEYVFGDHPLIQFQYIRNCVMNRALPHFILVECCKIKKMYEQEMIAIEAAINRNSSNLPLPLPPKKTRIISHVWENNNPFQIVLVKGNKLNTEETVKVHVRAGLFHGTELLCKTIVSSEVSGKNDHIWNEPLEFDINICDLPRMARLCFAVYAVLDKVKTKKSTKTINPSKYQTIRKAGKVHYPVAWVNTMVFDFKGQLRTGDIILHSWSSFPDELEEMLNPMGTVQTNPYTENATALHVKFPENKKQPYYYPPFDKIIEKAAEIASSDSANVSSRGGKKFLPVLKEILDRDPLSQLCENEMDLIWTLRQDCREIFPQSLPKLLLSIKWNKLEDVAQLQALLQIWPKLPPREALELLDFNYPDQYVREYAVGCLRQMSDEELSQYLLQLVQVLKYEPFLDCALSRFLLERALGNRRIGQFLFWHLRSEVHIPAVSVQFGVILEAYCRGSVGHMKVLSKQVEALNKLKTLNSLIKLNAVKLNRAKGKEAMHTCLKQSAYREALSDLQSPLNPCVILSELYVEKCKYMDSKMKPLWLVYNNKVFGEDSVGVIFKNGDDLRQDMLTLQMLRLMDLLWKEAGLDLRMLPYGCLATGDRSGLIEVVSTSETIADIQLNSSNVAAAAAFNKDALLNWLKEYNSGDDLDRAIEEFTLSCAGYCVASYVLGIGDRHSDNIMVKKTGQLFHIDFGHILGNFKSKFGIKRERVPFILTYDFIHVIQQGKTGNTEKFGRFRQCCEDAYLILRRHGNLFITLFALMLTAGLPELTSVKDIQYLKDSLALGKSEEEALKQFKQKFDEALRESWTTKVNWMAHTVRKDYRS
Sequence of PI3K-BETA (P27986 whole entry partner): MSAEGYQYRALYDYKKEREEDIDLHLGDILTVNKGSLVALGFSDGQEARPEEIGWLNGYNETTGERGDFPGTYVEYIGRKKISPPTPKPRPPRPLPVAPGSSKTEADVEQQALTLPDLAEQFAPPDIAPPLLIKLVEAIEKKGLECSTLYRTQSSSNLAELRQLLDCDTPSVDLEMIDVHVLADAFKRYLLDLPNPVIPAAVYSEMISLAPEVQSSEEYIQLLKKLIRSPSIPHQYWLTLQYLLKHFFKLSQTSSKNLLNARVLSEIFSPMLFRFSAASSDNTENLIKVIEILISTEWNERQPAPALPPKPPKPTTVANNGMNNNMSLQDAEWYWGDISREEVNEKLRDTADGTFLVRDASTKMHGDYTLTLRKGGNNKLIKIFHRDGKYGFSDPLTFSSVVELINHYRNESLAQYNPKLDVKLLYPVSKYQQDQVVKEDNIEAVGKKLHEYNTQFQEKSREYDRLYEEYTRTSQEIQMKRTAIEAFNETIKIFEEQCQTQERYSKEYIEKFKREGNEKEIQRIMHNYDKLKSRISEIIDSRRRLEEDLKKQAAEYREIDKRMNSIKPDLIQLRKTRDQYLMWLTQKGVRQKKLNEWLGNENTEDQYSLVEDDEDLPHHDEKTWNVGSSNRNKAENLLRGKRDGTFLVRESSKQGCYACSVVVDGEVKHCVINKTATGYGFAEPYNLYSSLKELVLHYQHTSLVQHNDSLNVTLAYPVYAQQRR
Sequence of P70S6K2 (Q9UBS0 whole entry): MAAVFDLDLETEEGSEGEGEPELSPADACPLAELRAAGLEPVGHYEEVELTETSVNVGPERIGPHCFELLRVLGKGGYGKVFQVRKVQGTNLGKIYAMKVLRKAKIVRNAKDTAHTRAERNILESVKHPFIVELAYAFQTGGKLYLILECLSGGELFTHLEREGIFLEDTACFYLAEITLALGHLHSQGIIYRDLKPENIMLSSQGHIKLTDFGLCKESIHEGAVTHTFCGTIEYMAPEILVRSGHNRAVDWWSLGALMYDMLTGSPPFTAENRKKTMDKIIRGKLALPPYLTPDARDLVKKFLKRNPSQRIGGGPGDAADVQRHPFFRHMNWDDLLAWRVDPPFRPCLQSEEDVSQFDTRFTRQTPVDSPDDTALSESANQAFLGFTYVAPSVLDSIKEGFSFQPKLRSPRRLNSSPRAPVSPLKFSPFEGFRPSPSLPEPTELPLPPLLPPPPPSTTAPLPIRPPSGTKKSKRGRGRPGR
Sequence of CAMK2A (Q9UQM7 whole entry): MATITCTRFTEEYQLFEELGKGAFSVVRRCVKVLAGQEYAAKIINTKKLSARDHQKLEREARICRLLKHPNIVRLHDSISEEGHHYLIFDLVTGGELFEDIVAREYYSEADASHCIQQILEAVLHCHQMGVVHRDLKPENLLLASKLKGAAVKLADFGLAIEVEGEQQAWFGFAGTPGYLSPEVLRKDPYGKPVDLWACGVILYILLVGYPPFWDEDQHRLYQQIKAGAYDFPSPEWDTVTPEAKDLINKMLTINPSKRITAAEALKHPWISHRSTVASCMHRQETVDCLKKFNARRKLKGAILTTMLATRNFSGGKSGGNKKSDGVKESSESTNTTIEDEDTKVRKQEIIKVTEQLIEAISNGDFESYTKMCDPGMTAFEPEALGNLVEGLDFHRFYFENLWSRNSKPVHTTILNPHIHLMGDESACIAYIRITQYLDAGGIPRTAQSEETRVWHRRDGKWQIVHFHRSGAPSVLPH
Sequence of CDK1 (P06493 whole entry): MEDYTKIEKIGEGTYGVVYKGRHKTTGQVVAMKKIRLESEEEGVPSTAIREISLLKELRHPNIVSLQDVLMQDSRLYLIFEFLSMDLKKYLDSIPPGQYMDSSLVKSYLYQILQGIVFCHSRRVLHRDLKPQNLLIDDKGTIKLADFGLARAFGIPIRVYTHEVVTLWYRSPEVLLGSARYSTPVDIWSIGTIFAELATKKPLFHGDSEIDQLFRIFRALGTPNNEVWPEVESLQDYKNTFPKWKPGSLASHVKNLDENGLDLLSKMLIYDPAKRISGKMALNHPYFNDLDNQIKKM
Sequence of CDK1 (P14635 whole entry, further chain): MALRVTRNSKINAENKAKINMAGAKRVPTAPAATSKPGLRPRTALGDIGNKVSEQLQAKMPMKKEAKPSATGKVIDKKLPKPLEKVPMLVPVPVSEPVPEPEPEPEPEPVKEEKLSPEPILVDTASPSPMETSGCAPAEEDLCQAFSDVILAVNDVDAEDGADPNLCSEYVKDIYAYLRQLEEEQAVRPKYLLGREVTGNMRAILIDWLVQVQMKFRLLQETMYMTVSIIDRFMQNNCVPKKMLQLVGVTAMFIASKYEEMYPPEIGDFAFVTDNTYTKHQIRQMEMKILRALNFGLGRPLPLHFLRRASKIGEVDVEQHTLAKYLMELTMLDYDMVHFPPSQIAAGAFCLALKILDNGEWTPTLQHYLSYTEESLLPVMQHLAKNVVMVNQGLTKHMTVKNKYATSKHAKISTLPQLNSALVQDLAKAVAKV
Sequence of MEK2 (P36507 whole entry): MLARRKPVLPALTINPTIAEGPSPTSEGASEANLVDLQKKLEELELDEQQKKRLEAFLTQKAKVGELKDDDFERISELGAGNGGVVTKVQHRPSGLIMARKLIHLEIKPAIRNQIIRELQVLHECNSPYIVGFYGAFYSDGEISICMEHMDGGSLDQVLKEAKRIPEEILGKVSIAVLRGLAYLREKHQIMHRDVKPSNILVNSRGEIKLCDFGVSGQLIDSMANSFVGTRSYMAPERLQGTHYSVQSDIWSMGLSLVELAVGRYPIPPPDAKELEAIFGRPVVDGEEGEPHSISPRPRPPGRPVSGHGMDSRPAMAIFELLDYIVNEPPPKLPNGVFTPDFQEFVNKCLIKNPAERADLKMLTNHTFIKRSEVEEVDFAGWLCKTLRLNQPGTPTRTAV
Sequence of JNK2 (P45984 whole entry): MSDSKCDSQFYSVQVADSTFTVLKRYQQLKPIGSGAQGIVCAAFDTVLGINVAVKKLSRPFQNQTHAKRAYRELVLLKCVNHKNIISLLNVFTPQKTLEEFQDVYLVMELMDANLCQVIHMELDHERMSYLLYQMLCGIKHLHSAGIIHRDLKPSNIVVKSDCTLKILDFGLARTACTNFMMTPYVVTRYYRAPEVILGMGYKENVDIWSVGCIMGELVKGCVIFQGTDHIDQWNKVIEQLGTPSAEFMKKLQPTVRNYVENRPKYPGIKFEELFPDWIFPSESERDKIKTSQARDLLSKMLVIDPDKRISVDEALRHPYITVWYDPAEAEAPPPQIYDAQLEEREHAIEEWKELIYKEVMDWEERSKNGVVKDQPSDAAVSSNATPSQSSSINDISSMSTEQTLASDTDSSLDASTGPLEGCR

inhibition at 1 µM (FMS): 0% | inhibition at 1 µM (MAP4K5): 13% | inhibition at 1 µM (CK1-GAMMA1): 2% | inhibition at 1 µM (MAPKAPK2): 0% | inhibition at 1 µM (ALK2): 0% | % inhibition (CK2): 0% | inhibition at 1 µM (MAPKAPK3): 0% | inhibition at 1 µM (CLK1): 0% | inhibition at 1 µM (MEK2): 0% | inhibition at 1 µM (PI3K-ALPHA): 0% | inhibition at 1 µM (SGK2): 0% | inhibition at 1 µM (PI3K-BETA): 0% | inhibition at 1 µM (SLK): 0% | inhibition at 1 µM (MKNK1): 0% | inhibition at 1 µM (SPHK1): 0% | inhibition at 1 µM (MRCK-BETA): 0% | inhibition at 1 µM (BRAF): 0% | inhibition at 1 µM (MSK2): 2% | inhibition at 1 µM (ITK): 0% | inhibition at 1 µM (CAMK2A): 2% | inhibition at 1 µM (PKC-THETA): 0% | inhibition at 1 µM (TAOK3): 0% | inhibition at 1 µM (CAMK2D): 4% | inhibition at 1 µM (JNK1): 0% | inhibition at 1 µM (PKN2): 1% | inhibition at 1 µM (JNK2): 0% | inhibition at 1 µM (CDK1): 2% | inhibition at 1 µM (PLK4): 0% | inhibition at 1 µM (LATS2): 2% | inhibition at 1 µM (TRKB): 3% | inhibition at 1 µM (P38-BETA): 0% | inhibition at 1 µM (PRKD3): 0% | inhibition at 1 µM (P70S6K2): 0% | inhibition at 1 µM (PYK2): 4% | inhibition at 1 µM (YES): 0% | inhibition at 1 µM (RIPK2): 0% | IC50 [1]: > 30 µM | IC50 (Muscarinic M1 receptor): > 30 µM
Compound: O=C(Nc1nccs1)C(c1cc(F)ccc1O)N1Cc2ccccc2C1=O (centres unmarked) [EAI045, 2-(5-fluoro-2-hydroxyphenyl)-2-(1-oxo-2,3-dihydro-1H-isoindol-2-yl)-N-(1,3-thiazol-2-yl)acetamide]
tumor response [2]: failed to respond | tumor response [3]: marked tumor shrinkage | EGFR autophosphorylation [4]: potently decreased, but did not completely eliminate EGFR autophosphorylation
